Measurements gathered from unrelated publications.
Lines come from different studies, so protocols differ.
CXCR4: C-X-C chemokine receptor type 4 (CXCR4, Homo sapiens, UniProt P61073)
CDK1 with cyclin B: Cyclin-dependent kinase 1, with cyclin B (CDK1, Homo sapiens, UniProt P06493)

| SMILES | target | observed | mode | tested at | inhibition [%] |
| --- | --- | --- | --- | --- | --- |
| N=C(N)c1ccc2cc(OC(=O)c3ccc(N=C(N)N)cc3)ccc2c1 | Dipeptidyl peptidase 4 (DPP4, Homo sapiens, UniProt P27487) | enzyme activity | inhibitor | 10 µM | 18 |
| O=C(Nc1cccnn1)N1CCN([C@@H]2CCOc3cc(C(F)(F)F)ccc32)CC1 | CXCR4 | cell-free assay | – | 20 µM | -21 |
| C#Cc1n[nH]c2c(-c3cn(C(C)c4ccccn4)c(=O)[nH]c3=O)cc(F)cc12 (stereo not drawn) | CDK1 with cyclin B | enzyme activity | inhibitor | 1 µM | 6.8 |
| Cn1cc(-c2cccc(N3CCc4c(sc5c4CC(C)(C)C5)C3=O)c2CO)cc(Nc2ccncn2)c1=O | 5'-AMP-activated protein kinase catalytic subunit alpha-2 (PRKAA2, Homo sapiens, UniProt P54646) | enzyme activity | inhibitor | 1 µM | 5 |
| N#C[C@@H]1CC(F)(F)CN1C(=O)CNC(=O)c1ccnc2ccccc12 | Prolyl endopeptidase FAP (FAP, Homo sapiens, UniProt Q12884) | enzyme activity | inhibitor | 0.1 µM | 100 |
| Cc1ncc(C)n2nc(/C=C/c3nc(N4CCCC4)cc(N4CCOCC4)n3)nc12 | CXCR4 | cell-free assay | – | 10 µM | -8 |
| Cn1cc(-c2cc(F)cc(N3CCn4c(cc5c4CCCC5)C3=O)c2CO)cc(Nc2ccc(N3CCN(C4COC4)CC3)cn2)c1=O | CDK1 with cyclin B | enzyme activity | inhibitor | 0.1 µM | 8 |
| C#Cc1n[nH]c2c(-c3cn([C@@H](C)c4ccccc4)c(=O)[nH]c3=O)cc(F)cc12 | CDK1 with cyclin B | enzyme activity | inhibitor | 0.1 µM | 5.9 |
| CCOC(=O)c1ccc(OC(=O)CCCCCNC(=N)N)cc1 | Stromelysin-2 (Homo sapiens, UniProt P09238) | enzyme activity | inhibitor | 10 µM | 12 |
